Bioassay records (PubChem BioAssay)
Rows were chosen to be rich in hits. Some 3.5% of all compounds tested hit in one or more screens of this group.
MrgX1 ag = agonists of human MrgX1 receptor, primary screen, HEK293 cells, Fluo-4 calcium flux; Fluo-4 calcium fluorescence, agonist mode; stronger effect = higher value; B-score at 10 µM; hit rate 0.44% among 310,000;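 active = calcium response B-score plate-corrected fluorescence ratio at least 3 library SD, with starting fluorescence B-score inside 5 SD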
Target sequence (Q96LB2 whole entry, looked up): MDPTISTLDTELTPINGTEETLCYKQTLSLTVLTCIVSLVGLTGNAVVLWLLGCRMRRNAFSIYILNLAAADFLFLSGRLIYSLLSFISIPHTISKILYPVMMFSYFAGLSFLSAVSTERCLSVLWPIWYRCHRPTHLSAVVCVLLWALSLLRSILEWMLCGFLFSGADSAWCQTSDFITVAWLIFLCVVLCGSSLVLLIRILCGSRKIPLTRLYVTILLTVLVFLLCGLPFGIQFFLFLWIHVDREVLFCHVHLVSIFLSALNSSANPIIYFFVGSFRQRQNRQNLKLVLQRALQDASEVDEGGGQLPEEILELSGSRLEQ
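Assay system: MrgX1-expressing HEK293 cells / Amount: fifteen thousand cells per well / Doses: test compound in the initial addition of three / Timing: cells plated overnight, dye loaded 0.5 h 37 °C, 0.5 h room temperature / Technique: kinetic calcium dye fluorescence, Fluo-4 NW / Control set: positive and negative controls per plate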
RGS4 act = RGS4 potentiators or activators, primary screen, cell-based, HEK293 M3R inducible RGS4, calcium flux; carbachol calcium flux Fluo4; stronger effect = lower value; B-score at 10 µM; hit rate 0.92% among 310,000; AID 463111, 2010;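 active = B-score of the integrated calcium signal more than 4 SD below the library mean, with starting fluorescence not abnormally high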;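 note: negative B-score means reduced calcium response which marks RGS4 activation or potentiation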
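Assay system: Inducible-RGS4 HEK293 cells carrying M3 receptor | Schedule: Compound preincubation 20 min at room temperature before agonist | Signal: Kinetic calcium fluorescence imaging with Fluo4-AM dye, 2 µM | Read-out basis: B score from integrated fluorescence ratio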
RGS4 inh = RGS4 inhibitors, primary screen, cell-based, HEK293 M3R inducible RGS4, calcium flux; Fluo-4 calcium flux; stronger effect = higher value; triggered by carbachol at its EC20; hit rate 0.45% among 310,000; B-score at 10 µM; Regulator of G-protein signaling 4 (Homo sapiens), P49798;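 active = B-score, a plate-corrected calcium signal, over three deviations above library mean, with baseline fluorescence within five deviations of library mean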;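 note: RGS4 expression induced by doxycycline in cells with stable M3 receptor; B-score is computed from the integrated fluorescence ratio over baseline after carbachol; higher B-score means a larger calcium signal and so more RGS4 inhibition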
Target sequence (P49798 whole entry, looked up): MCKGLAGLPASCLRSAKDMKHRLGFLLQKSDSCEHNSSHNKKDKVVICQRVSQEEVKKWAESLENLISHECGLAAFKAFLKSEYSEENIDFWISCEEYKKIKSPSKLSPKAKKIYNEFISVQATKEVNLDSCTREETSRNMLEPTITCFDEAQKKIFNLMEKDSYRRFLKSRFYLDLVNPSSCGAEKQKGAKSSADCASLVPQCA
MrgX1 PAM = positive allosteric modulators of MrgX1, primary screen, HEK293 cells, Fluo-4 calcium flux; FDSS; stronger effect = higher value; B-score at 10 µM; hit rate 0.63% among 310,000;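 active = plate-corrected calcium response at least 3 library SD above typical, normal starting fluorescence, not activating the receptor alone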;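 note: compound read alongside a low EC10 to EC30 dose of BAM8-22 agonist; peak minus trough fluorescence over baseline measured at the second addition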
MrgX1 antag = antagonists of human MrgX1 receptor, primary screen, HEK293 cells, Fluo-4 calcium flux. BAM8-22 antagonism; stronger effect = lower value. B-score at 10 µM. hit rate 1.3% among 310,000;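 active = calcium-response B-score plate-corrected more than 3 library SD below zero, starting fluorescence within 5 deviations, no agonist response on first addition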;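 note: peak minus trough fluorescence over baseline after final BAM8-22 challenge near maximal dose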
MrgX1 antag conf = MrgX1 receptor antagonists, duplicate retest, confirmation, HEK293 cells, Fluo-4 calcium flux; BAM8-22 calcium flux; stronger effect = lower value; shares compounds with MrgX1 antag; hit rate 19% among 2,300; remaining BAM8-22 calcium response % of control (stronger effect = lower value), % at 10 µM;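 active = remaining agonist calcium response no higher than 100% minus 3 SD of agonist-only control wells, with starting fluorescence near control levels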;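 note: agonist BAM8-22 given at a near maximal EC90 to ECmax level; peak minus minimum fluorescence divided by baseline after agonist addition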
HEK293 Ca flux = nonspecific calcium signal in parental HEK293, confirmation, counter-screen for MrgX1 antagonist project, parental HEK293 cells, Fluo-4 calcium flux. shares compounds with MrgX1 antag. Fluo-4 calcium fluorescence, FDSS. fluorescence ratio F(max-min)/F0 at 10 µM. hit rate 2% among 4,000. AID 624111, 2012;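 active = duplicate-averaged calcium fluorescence ratio at least three times the standard deviation of buffer wells, a nonspecific response in parental cells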
HEK293 Ca counter = calcium response in parental HEK293 cells, primary screen, counter-screen for MrgX1 allosteric activator project, cell-based, Fluo-4 calcium flux, duplicate. Fluo-4 fluorescence ratio; stronger effect = higher value. shares compounds with MrgX1 antag. fluorescence ratio F(max-min)/F0 at 10 µM. hit rate 0.4% among 4,000;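 active = calcium fluorescence ratio, averaged over duplicates, at least 3 SD of the buffer-well ratio, meaning a nonspecific response in receptor-free cells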;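 note: untransfected parental HEK293 lacking MrgX1 used as counterscreen for MrgX1 allosteric activators; fluorescence change taken during the second addition on a kinetic imager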
HEK293 Ca cntr2 = calcium response in parental HEK293 cells, primary screen, counter-screen for MrgX1 agonist project, cell-based, Fluo-4 calcium flux, duplicate, agonist mode | shares compounds with MrgX1 antag | Fluo-4 calcium fluorescence (FDSS); stronger effect = higher value | fluorescence ratio F(max-min)/F0 at 10 µM | hit rate 8.7% among 4,000 | AID 624115, 2012;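 active = calcium fluorescence ratio at least three times the spread of buffer wells, meaning a non-specific response in parental cells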
Active calls of the source: *; i = inactive; nt = not tested or not shown.

SMILES	MrgX1 ag	RGS4 act	RGS4 inh	MrgX1 PAM	MrgX1 antag	MrgX1 antag conf	HEK293 Ca flux	HEK293 Ca counter	HEK293 Ca cntr2
COc1ccc(C(=O)NC(C)c2ccc(-n3ccnc3)cc2)c(OC)c1 (stereo not drawn)	i	i	i	i	-10*	i	i	i	i
O=C(N=C1SC2CS(=O)(=O)CC2N1Cc1ccc(F)cc1)C1CCCO1 (stereo not drawn)	i	i	i	i	i	nt	nt	nt	nt
CCOC(=O)CSc1nc2cc3c(cc2cc1C#N)OCO3	i	nt	nt	i	i	nt	nt	nt	nt
Cc1cc(C)c2oc(C(=O)Nc3nnc(C(C)C)s3)cc(=O)c2c1	i	i	i	i	i	nt	nt	nt	nt
CCOC(=O)C1CCN(C(=O)c2cc3cc(F)ccc3[nH]2)CC1	i	i	i	i	i	nt	nt	nt	nt
O=C(CCc1nc(-c2cccs2)no1)Nc1cnc2ccccc2c1	i	i	i	i	-5.6*	84%*	i	i	i
Cc1ccc(Cl)cc1NC(=S)N1CCCCCC1	i	i	i	i	i	nt	nt	nt	nt
O=C(NCc1nnc(SCC(=O)N2CCN(c3ccccc3)CC2)o1)c1c(F)cccc1F	i	i	i	i	-5.7*	i	i	i	i
Cc1ccc(C(C(=O)NC2CCCC2)N(Cc2ccc(F)cc2)C(=O)c2csnn2)o1 (stereo not drawn)	i	i	i	i	-4.6*	i	i	i	i
O=C(CNS(=O)(=O)c1c(Cl)cccc1Cl)N1CCCCCC1	i	i	i	i	i	nt	nt	nt	nt
O=Cc1cn(CCC(=O)O)nc1-c1cccc(Cl)c1	i	i	i	i	i	nt	nt	nt	nt
CCc1c(C)nc(SCC(N)=O)c(C#N)c1C	i	i	i	i	-5.7*	i	i	i	i
Cc1cc(C(=O)NC(C)c2ccccc2)c2cc(F)ccc2n1 (stereo not drawn)	i	i	i	i	-5.4*	i	i	i	i
CC(=O)Nc1cccc(OCCCNC(=O)c2ccc(C(C)(C)C)cc2)c1	i	i	i	i	i	nt	nt	nt	nt
COc1ccc(C(=O)NCc2cnn(C)c2C)cc1OC1CCN(C(C)C)CC1	i	i	i	i	i	nt	nt	nt	nt
Cc1c(C(=O)OCCOc2ccccc2)[nH]c2c1C(=O)CCC2	i	i	i	i	-5.2*	67%*	i	i	i
Cc1cc(C(=O)COC(=O)c2ccc3c(c2)NC(=O)CS3)c(C)n1CC1CCCO1 (stereo not drawn)	i	i	i	i	-5.9*	i	i	i	i
O=c1cc(N2CCCCC2)c(-c2ccccc2)nn1Cc1cccc(Cl)c1	i	i	i	i	i	nt	nt	nt	nt
Nc1nc(Cl)nc2c1ncn2C1CC(O)C(CO)O1 (stereo not drawn)	i	i	i	i	-5.1*	i	i	i	i
Cc1ccc2oc(=O)n(Cc3ccccc3)c2c1	i	i	i	i	i	nt	nt	nt	nt
CCC(C)c1ccc(NC(=S)N2CCN(C(=O)C3CCCO3)CC2)cc1 (stereo not drawn)	i	i	i	i	i	nt	nt	nt	nt
CCOc1ccc(C(C)=O)cc1CSc1nc2nc(C)cc(C)n2n1	i	i	i	i	-5.7*	69%*	i	i	i
COc1ccc(CNC(=O)OCCN2CCN(Cc3ccccc3)CCC2=O)cc1	i	i	i	i	-4.9*	i	i	i	i
Cc1cccc(NC(=O)CC2CCC2)c1	i	i	i	i	-5.8*	i	i	i	i
Oc1ccc(/C=N/Nc2nc(-c3cccnc3)nc3ccccc23)c(O)c1	i	i	i	i	i	nt	nt	nt	nt
SMILES	MrgX1 ag	RGS4 act	RGS4 inh	MrgX1 PAM	MrgX1 antag	MrgX1 antag conf	HEK293 Ca flux	HEK293 Ca counter	HEK293 Ca cntr2
Cc1nnc(SCC(=O)N(Cc2ccccc2)C(C)(C)C)[nH]c1=O	i	i	i	i	-4.6*	i	i	i	i
O=C(NCC1CCCN1S(=O)(=O)c1ccccc1)C(=O)NC1CC1 (stereo not drawn)	i	i	i	i	-4.6*	i	i	i	i
CCOC(=O)c1cnc(-n2nc(C)cc2C)nc1NC1CCCC1	i	i	i	i	-4.7*	i	i	i	i
CCc1ccc(NC(=O)CCC(=O)N2CCSc3ccccc32)cc1	i	i	i	i	-5.2*	i	i	i	i
Clc1ccc2nnnc(-c3ccccc3)c2c1	i	i	i	i	-4.6*	i	i	i	i
CCCn1c(N2CCN(C(=O)N3CCCCC3)CC2)nc2ccccc21	i	i	i	i	-6.2*	i	i	i	i
O=C(NS(=O)(=O)c1ccc(Cl)cc1)c1ccccc1	i	i	i	i	-4.9*	i	i	i	i
CC(=O)Nc1nnc(CCN2CCCCC2)s1	i	i	i	i	i	nt	nt	nt	nt
COc1ccccc1N=Cc1c(C)c(C#N)c2[nH]c3ccccc3n2c1=O	i	i	i	i	-6.2*	i	i	i	i
COc1ccccc1C(=O)N1C(CC(=O)Nc2cc(Cl)ccc2C)C(=O)NC2CCCCC21 (stereo not drawn)	i	i	i	i	-4.7*	i	i	i	i
CCOC(=O)CN1C(=O)CN(c2ccc(C)cc2)C1=O	i	i	i	i	-5*	i	i	i	i
O=C(O)c1ccccc1C(=O)Nc1cccc([N+](=O)[O-])c1	i	i	i	i	i	nt	nt	nt	nt
